Results as given in PMC6614152 (Clinical Pharmacokinetics, 2019).
Where “and” joins values, the source holds several entries; their conditions need not be identical. Identical values can stand only once. Entries after “also recorded” stand apart in the source; their conditions may differ. Like-named read-outs stand apart in the source and are kept apart here.

How the values were obtained:
moderate to severe RA = conditions: monotherapy or in combination with csDMARDs; cited from earlier work
CYP2D6 = conditions: in vitro data; cited from earlier work
[1] = cited from earlier work
[2] = Population pharmacokinetic analysis; format: in vivo, humans
Summary of the method: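 Nonlinear mixed-effects model (FOCEI) fitted to 29,372 plasma concentrations from 4170 healthy and RA subjects across 12 studies (IR 1–48 mg, ER 7.5–30 mg), quantified by LC-MS/MS. Two-compartment structure: IR first-order absorption with lag time, ER mixed zero/first-order absorption with lag time, linear elimination; combined additive/proportional residual error. Below-LLOQ values were set to LLOQ/2, with later post-dose ones censored. Co-medications were time-varying covariates. Checked by VPC (400 replicates) and ER pcVPC.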

[3] = cited from earlier work; remark: listed apart in the source
JAK1 = conditions: in vitro cellular assays; cited from earlier work
[4] = format: in vivo, humans
CYP3A = conditions: strong CYP3A inhibitor ketoconazole; cited from earlier work
[5] = final model, population estimate (%RSE), outliers excluded
[6] = healthy subjects, ER formulation, population estimate
[7] = RA subjects with bodyweight < 60 kg, steady state, simulated
[8] = RA subjects with bodyweight > 100 kg, steady state, simulated

Compound: CC[C@@H]1CN(C(=O)NCC(F)(F)F)C[C@@H]1c1cnc2cnc3[nH]ccc3n12 [upadacitinib, Upadacitinib]
- clinical signs and symptoms in subjects with moderate to severe RA compared with placebo or active comparators (moderate to severe RA): rapid and significant improvements; also recorded: significantly improved
- contribution of CYP2D6 to upadacitinib metabolism (CYP2D6): potential minor contribution
- effect of CYP2D6 metabolic phenotype on apparent oral clearance [1]: no effect
- typical oral clearance in RA patients lower compared with healthy subjects [1]: 24%
- time-dependent change in upadacitinib clearance with continued treatment ([2]; CWRES versus time): no time-dependent change
- dose proportionality of bioavailability ([2]; ER dose range of 7.5-30 mg): dose-proportional
- effect of pH-modifying medications on upadacitinib absorption from the ER formulation ([2]; ER formulation): no effect
- Bioavailability of the extended-release formulation relative to the immediate-release formulation [2, 5]: 76.2% and 76%
- ISV on CL/F in phase I [2, 5]: 21%
- ISV on CL/F in phase II/III [2, 5]: 37%
- ISV on Vc/F in phase I [2, 5]: 24%
- ISV on Vc/F in phase II/III [2, 5]: 53%
- apparent oral clearance [2, 6]: 53.7 L/h
- steady-state volume of distribution (sum of the central and peripheral volume of distribution) [2, 6]: 294 L
- correlation of baseline hsCRP with upadacitinib clearance ([2]; in vivo): not correlated
- effect of methotrexate on upadacitinib pharmacokinetics ([2]; in vivo): not affect
- effect of pH-modifying agents on upadacitinib pharmacokinetics ([2]; in vivo): not affect
- effects of bodyweight and mild or moderate renal impairment on upadacitinib exposures ([2]; in vivo): statistically significant but non-clinically relevant effects; also recorded: Bodyweight and mild or moderate renal impairment had statistically significant but non-clinically relevant effects on upadacitinib exposures
- higher estimated upadacitinib AUC in RA subjects compared with healthy subjects ([2]; in vivo): 33%
- lower upadacitinib clearance in RA subjects compared with healthy subjects ([2]; in vivo): 25%
- functional half-life ([3]; IR formulation): 3 to 4 h
- time at which peak plasma concentrations (Cmax) were reached ([3]; after ER dosing): 2 to 4 h
- time at which peak plasma concentrations (Cmax) were reached ([3]; after IR dosing): 1 to 2 h
- Cmax and Cmin of ER 15 and 30 mg once daily versus IR 6 mg and 12 mg twice daily [3]: comparable
- daily AUC of ER 15 and 30 mg once daily versus IR 6 mg and 12 mg twice daily [3]: equivalent
- terminal half-life ([3]; following administration of the IR or ER formulations): 6 to 16 h
- upadacitinib dose eliminated unchanged in urine (renal pathway) ([3]; phase I study): Approximately 20%
- linearity of pharmacokinetics ([3]; range of doses evaluated in phase I and II studies): linear pharmacokinetics
- selectivity for JAK1 over JAK2 (JAK1): approximately 60 fold
- selectivity for JAK1 over JAK3 (JAK1): more than 100 fold
- AUC higher relative to subjects with a bodyweight of 60-100 kg [4, 7]: 5%
- Cmax higher compared with subjects with a bodyweight of 60-100 kg [4, 7]: 18%
- AUC lower relative to subjects with a bodyweight of 60-100 kg [4, 8]: 5%
- Cmax lower compared with subjects with a bodyweight of 60-100 kg [4, 8]: 18%
- AUC higher compared with RA subjects with normal renal function ([4]; RA subjects with moderate renal impairment (CrCl 30 to < 60 mL/min)): 26%
- increase in upadacitinib exposures with ketoconazole (CYP3A): approximately 75%
